Laboratory results from the EternaBench riboswitch data.

Test system: MS2 coat protein
Assay: apparent Kd, MS2 coat protein; higher = weaker binding; RNA-MaP array; FMN 200 µM where present
Summary of the method: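 The apparent Kd is reported as the median of filtered per-cluster binding-curve fits. To get these curves, designs transcribed by stalled E. coli RNA polymerase on Illumina sequencing-chip clusters were titrated with SNAP-549-labelled MS2 coat protein from 0.7 or 1.5 nM, doubling to 3 µM. Titrations were run without and then with constant ligand in 100 mM Tris-HCl pH 7.5, 80 mM KCl, 4 mM MgCl2, BSA, DTT, yeast tRNA and Tween-20, and green signal was normalised to red-channel RNA signal and control-cluster median Fmax.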

[1] = designed as: ON switch for flavin mononucleotide, no ligand
[2] = ligand present: flavin mononucleotide, designed as: ON switch for flavin mononucleotide
[3] = designed as: OFF switch for flavin mononucleotide, no ligand
[4] = ligand present: flavin mononucleotide, designed as: OFF switch for flavin mononucleotide

## CGUCUGGAUCAAGGAUAUGUCAAGACGCUCCGCGUACACAUGAGGAUCACCCAUGUCAACAAAUGACAGAAGGUGAUAAUGGCC
[1]
  apparent Kd: 80.3 nM
[2]
  apparent Kd: 444 nM

## CGUGAACAUGAGGAUCACCCAUGUGAAAAACGUAGAGGAUAUGUCACAUGAGUGUAAAAGACAGAAGGCUAUCGUG
[1]
  apparent Kd: 151 nM
[2]
  apparent Kd: 27.1 nM

## CGUGCUAUGUAGAAGGCAGAUCUGAUUCAGAUCUGAGGAUAUACAUGAGGAUCACCCAUGUUAUGCACCAGCACGAGAGUGCAG
[3]
  apparent Kd: 7.18 nM
[4]
  apparent Kd: 14.4 nM

## CGUGUUGACGAAGGAUAUGGAUACAUGAGGAUCACCCAUGUAUAUUUUGUGAUCAAGUUUAAGAUCCAGAAGGUCGUUGACACG
[3]
  apparent Kd: 77.6 nM
[4]
  apparent Kd: 131 nM

## CGUUGUAACGCAGGAUAUCCAAAGCUUUUUGCAGGAGAAGGGUGUUACAUGAGGAUCACCCAUGUGAAGGCCCGCAUUCCUCAU
[3]
  apparent Kd: 5.57 nM
[4]
  apparent Kd: 6.41 nM

## CGUUGUUAAGGAUAUGGACUCUUGAACAUGAGGAUCACCCAUGUGCGCGUGGUCUAAAUACCAGAAGGUGGCCGCC
[3]
  apparent Kd: 31.7 nM
[4]
  apparent Kd: 29.3 nM

## CGUUGUUCCGCAGGAUAUGCAUUGGAUUACAAUGCAGAAGGGCGAUUACAUGAGGAUCACCCAUGUGUGGACAAUAAGGAAGAG
[1]
  apparent Kd: 1490 nM
[2]
  apparent Kd: 142 nM

## CGUUUUCACAUUUUAGUGUUUUAUACAGAAGGCCAUACACAUGAGGAUCACCCAUGUCAGGAAUUGGAGGAUAUGUUAUUGACG
[1]
  apparent Kd: 5.92 nM
[2]
  apparent Kd: 4.85 nM

## CUAAAUUAGUAGAAGGACGGAGAGUAAGAAGUCGUAGGAUAUACAUAAGACAUGAGGAUCACCCAUGUGUGUAUGUUGGGUAUG
[3]
  apparent Kd: 6.54 nM
[4]
  apparent Kd: 6.65 nM

## CUACAUGAGGAUCACCCAUGUGCACACCGGAUCGGUAUGCGCAGAAGGGCCAUGGAGAAAGCCAGGCAGGAUAUGCAAAGGGCU
[1]
  apparent Kd: 258 nM
[2]
  apparent Kd: 176 nM

## CUACUCAUGUAAGGAUAUGCAGCCGAAACGGCUGCAGAAGGUACUAUAAUACAUGAGGAUCACCCAUGUAAAAUAAAUAAAGUU
[1]
  apparent Kd: 33.8 nM
[2]
  apparent Kd: 14.7 nM

## CUAUAGAUAUCAGGAUAUCUAUUUCCUACAUGAGGAUCACCCAUGUAGAGGAUCACCCAUGUAAAGGAGAAGGGAUAUCUAUAG
[1]
  apparent Kd: 91.3 nM
[2]
  apparent Kd: 20.4 nM

## CUAUGAGCGAUAGGAUAUACUGAGAUUGAGUGGGUAGAAGGAUCGAUAGUGUAGAAGACAUGAGGAUCACCCAUGUUACGGGUU
[1]
  apparent Kd: 892 nM
[2]
  apparent Kd: 290 nM

## CUAUGCGGAAUAGGAUAUUCAUUCAUGAGGAUAGAAGAAGGGUUACAUGAGGAUCACCCAUGUAUGCACAUGAGGAUCCCUUAG
[3]
  apparent Kd: 247 nM
[4]
  apparent Kd: 260 nM

## CUAUUUAAGCAGAAGGCGUGGGAGAGAUUCACACGAGGAUAUGCGAUAACGGCGUAUGACAUGAGGAUCACCCAUGUACGUGCG
[1]
  apparent Kd: 5.83 nM
[2]
  apparent Kd: 4.91 nM

## CUCACGUUAGUAGGAUAUCCGACAUGAGGAUCACCCAUGUCACUGCGUCGCUAAGGUAGAUGCAAGGAGAAGGGCUGAUAAAUA
[1]
  apparent Kd: 259 nM
[2]
  apparent Kd: 124 nM

## CUCAUGUGAGGAUAUCAGUAGUAAAAAAAUAAAAUUACUACUGAGAAGGCACAUGAGGAUCACCCAUGUGCCAA
[3]
  apparent Kd: 16.1 nM
[4]
  apparent Kd: 28.6 nM

## CUCAUGUGCGUCGGCAAGUUAACACAGGAUAUCCGAGAAAACAUGAGGAUCACCCAUGUAACUUCGGAGAAGGGUGAUGAGAGA
[1]
  apparent Kd: 64.9 nM
[2]
  apparent Kd: 23.1 nM

## CUCCGUGGCGAGAAGGGCGGGAUUUUAGGUUCUGUAGGAUAUCGAAACAUGAGGAUCACCCAUGUAUUGAUCGGGUGCAGUGUG
[3]
  apparent Kd: 22 nM
[4]
  apparent Kd: 23.2 nM

## CUCCUCGUGUCGAACAUGAGGAUCACCCAUGUAAUGGGCACCGAGGAUAUCCCGCUGGCGUUAUGGGAGAAGGCGGUGGAUUUA
[3]
  apparent Kd: 42.6 nM
[4]
  apparent Kd: 40.2 nM

## CUCGAGUUAGGAUAUCGAACGUAACAAGCGGGAACUCCCGCCGAGAAGGAACAUGAGGAUCACCCAUGUGAAAA
[3]
  apparent Kd: 23.2 nM
[4]
  apparent Kd: 22.2 nM

## CUCGGACAUGAGGAUCACCCAUGUGAGGAUAUGGCGCGAUCGUCGAAAGACGAUAGCGCCAGAAGGCACAAAUG
[3]
  apparent Kd: 65.4 nM
[4]
  apparent Kd: 195 nM

## CUCUUGGCAGGAUAUGCAAUUUUAGACAUGAGGAUCACCCAUGUGAUCAUUCCAUAUUAUGCAGAAGGGCCUAAAC
[3]
  apparent Kd: 48.2 nM
[4]
  apparent Kd: 320 nM

## CUCUUGUCAGGAUAUCUAAGCUGCCUCCCAGUAGCCGAAUUAGAGAAGGGACAUGAGGAUCACCCAUGUAAACG
[3]
  apparent Kd: 105 nM
[4]
  apparent Kd: 34.2 nM

## CUCUUGUGAGGAUAUCAGUAGUAAAAAAAUAAAAUUACUACUGAGAAGGCACAUGAGGAUCACCCAUGUACCUU
[3]
  apparent Kd: 22.9 nM
[4]
  apparent Kd: 22.7 nM

## CUCUUGUUAGGAUAUCAAACCGGCAGCGGAGCCGCCGGAAGUGAGAAGGGACAUGAGGAUCACCCAUGUAAGAA
[3]
  apparent Kd: 81.6 nM
[4]
  apparent Kd: 256 nM

## CUGAAGUCAGGAUAUCGUUAAUUUAGUUGUUUGUAUUAGUUCGAGAAGGGACAUGAGGAUCACCCAUGUAAGUC
[3]
  apparent Kd: 33.9 nM
[4]
  apparent Kd: 45.9 nM

## CUGACGAUGUAAGGAUAUGCUGAGGAUAACUCAGCAGAAGGUACAUGAGGAUCACCCAUGUAACGUCAGAAUAAUAAUAAUAAU
[3]
  apparent Kd: 12.6 nM
[4]
  apparent Kd: 23.1 nM

## CUGAUGUUAGGAUAUCAGGCGCCCGCCACUAGCAGGGCGCAUGAGAAGGGACAUGAGGAUCACCCAUGUAGUAA
[3]
  apparent Kd: 31.6 nM
[4]
  apparent Kd: 54.5 nM

## CUGCCUUAUGUAGGAUAUGCAUAGCGUUGCUAUGCAGAAGGACAUGAGGAUCACCCAUGUAUGUUAUCAAUACAUAUCUGGCAG
[3]
  apparent Kd: 16.9 nM
[4]
  apparent Kd: 53.2 nM

## CUGCUAAUAGGAUAUGCUAGGGAGGCUUCACGUUAGCAGGAACAUGAGGAUCACCCAUGUAGAAGGAUUGUAGA
[3]
  apparent Kd: 30.2 nM
[4]
  apparent Kd: 21.2 nM

## CUGGGUAAAAUGGGAGGUAGCUGGCAGGAUAUGACAUGAGGAUCACCCAUGUGGAGAUCUUGGGAUCAGAAGGGCCUGUGACCU
[3]
  apparent Kd: 205 nM
[4]
  apparent Kd: 119 nM

## CUGGGUUAGGAGAAGGGCUAGAGUGUGAUAUAUUUGCCCGCGAGCACAUGAGGAUCACCCAUGUAGCAGGAUAUCCAAACCGGU
[3]
  apparent Kd: 7.33 nM
[4]
  apparent Kd: 19.5 nM

## CUGGUCUAUGUAGGAUAUGGUGUAUAUGUAUUACCAGAAGGACAUGAGGAUCACCCAUGUGUCGUGGUAUGAGUAGGUGAUGUU
[3]
  apparent Kd: 47.2 nM
[4]
  apparent Kd: 146 nM

## CUGGUUGUCGAGGAUAUGCACCAGCUCGCUGACGCAGAAGGCGACACAUGAGGAUCACCCAUGUCGGUUCGCGU
[3]
  apparent Kd: 21.9 nM
[4]
  apparent Kd: 32.9 nM

## CUGUAGUCAGGAUAUACAUGAGGAUCACCCAUGUAAAAUUUUAAUUUAAUUUGAAGGUGUAGAAGGGACCAGUU
[3]
  apparent Kd: 34.3 nM
[4]
  apparent Kd: 32.9 nM

## CUGUGACGGUGCGCAAGUGGACGUAGAAGGGUCACAUGAGGAUCACCCAUGUGGGCCUGCGAGUGACAGGAUAUACGUUCGUGC
[3]
  apparent Kd: 15 nM
[4]
  apparent Kd: 57 nM

## CUGUGACGGUGCGCAAGUGGACGUAGAAGGGUCACAUGAGGAUCACCCAUGUGGGCCUGCUAGUGACAGGAUAUACGUUCGUGC
[4]
  apparent Kd: 65.2 nM

## CUGUUCGGUGUAGGAUAUGCAUAUUCCCAUUAUGCAGAAGGACAUGAGGAUCACCCAUGUAUGUUAUUAUCAUGUGUUACAUGC
[3]
  apparent Kd: 38.2 nM
[4]
  apparent Kd: 90.2 nM

## CUGUUUAAAGUGAGGAUAUGAACCUAGAACCAGGAUUAGAAGGCACAUGAGGAUCACCCAUGUGGUUGGUUGGG
[3]
  apparent Kd: 16.6 nM
[4]
  apparent Kd: 16.7 nM

## CUUCAGUCAGGAUAUGUUAAUCUCACCACUCGGCGAGCCGGACAGAAGGGACAUGAGGAUCACCCAUGUUAAAA
[3]
  apparent Kd: 39.1 nM
[4]
  apparent Kd: 23.4 nM

## CUUCAGUGAGGAUAUACAUAACGGGACGUUAAUAUCGUUAGGUAGAAGGCACAUGAGGAUCACCCAUGUUUAAA
[3]
  apparent Kd: 92 nM
[4]
  apparent Kd: 66 nM

## CUUCUCAGAGUCAGGAUAUAGUCGAAAGGGCUAGACUAGAAGGGACAUGAGGAUCACCCAUGUAAAAUAUCAAA
[3]
  apparent Kd: 19.2 nM
[4]
  apparent Kd: 29.8 nM

## CUUCUGUGAGGAUAUGUUAGCUCCCAGAAUGUCGCUGGGAGACAGAAGGCACAUGAGGAUCACCCAUGUGGGCG
[3]
  apparent Kd: 35.2 nM
[4]
  apparent Kd: 175 nM

## CUUGUACAUGAGGAUCACCCAUGUUAGGAUAUCUCGCCGUCGGCUUGCCGACGGUAUUAGAGAAGGGACUUGGG
[3]
  apparent Kd: 56 nM
[4]
  apparent Kd: 33 nM

## CUUGUGUUAGGAUAUGCGCCCUGAAGAAGCAGGGCCAGAGAGCAGAAGGAACAUGAGGAUCACCCAUGUGUGAC
[3]
  apparent Kd: 60.3 nM
[4]
  apparent Kd: 51.2 nM

## CUUGUGUUAGGAUAUGCGCCCUGCAAAAGCAGAGCCAGAGAGCAGAAGGAACAUGAGGAUCACCCAUGUGUGAC
[3]
  apparent Kd: 67.5 nM
[4]
  apparent Kd: 61.3 nM

## CUUGUGUUAGGAUAUGCGUUUCCGGUACGUCACCGGAUCUGGCAGAAGGGACAUGAGGAUCACCCAUGUUUGGC
[3]
  apparent Kd: 46.6 nM
[4]
  apparent Kd: 30.3 nM

## CUUGUGUUAGGAUAUGCGUUUCCGGUGCGUCACUGGAUCUGGCAGAAGGGACAUGAGGAUCACCCAUGUUUGGC
[3]
  apparent Kd: 38.7 nM
[4]
  apparent Kd: 31 nM

## CUUGUUUAUGUAGGAUAUGCCUGGCGUGCCUUUGCAGAAGGACAUGAGGAUCACCCAUGUAACAUGAGGCUCCACCUUGUCGCC
[3]
  apparent Kd: 143 nM
[4]
  apparent Kd: 141 nM

## CUUUAGUGAGGAUAUGUGGCUUCGAUCGUGAGAUCGAGGCUACAGAAGGCACAUGAGGAUCACCCAUGUUCCUG
[3]
  apparent Kd: 15.7 nM
[4]
  apparent Kd: 48.5 nM

## CUUUCAUUUUAGGAUAUCGAGUUGGCGAUAGCUCGAGAAGGGAAUACAUGAGGAUCACCCAUGUCGGGUCACGU
[3]
  apparent Kd: 177 nM
[4]
  apparent Kd: 173 nM

## CUUUCGUGAGGAUAUCAGUAGUAAAAAUAUAAAAUUACUACUGAGAAGGCACAUGAGGAUCACCCAUGUUCCUC
[3]
  apparent Kd: 26 nM
[4]
  apparent Kd: 150 nM

## CUUUCGUGAGGAUAUCAGUAGUAAAUAAAUAAAAUUACUACUGAGAAGGCACAUGAGGAUCACCCAUGUUCCUC
[3]
  apparent Kd: 23.6 nM
[4]
  apparent Kd: 144 nM

## CUUUCGUGAGGAUAUCAGUAGUAAUAAUAUAAAAUUACUACUGAGAAGGCACAUGAGGAUCACCCAUGUUCCUC
[3]
  apparent Kd: 24.5 nM
[4]
  apparent Kd: 114 nM

## CUUUUAUAAUAGAAGGUAGACUUUAAGUGGAUCACCCAUGUGUUGGUACUAAGGAUAUGUAGUAACAUGAGGAUCACCCAUGUU
[1]
  apparent Kd: 20.5 nM
[2]
  apparent Kd: 16.9 nM
